Rows were chosen to be rich in hits. Some 4.5% of all compounds tested hit in one or more screens of this group.
RGS4 pot = potentiators or activators of RGS4; B-score at 10 µM; HEK293 M3R/inducible RGS4, carbachol calcium flux Fluo4; stronger effect = lower value; 310,000 tested, 0.92% active;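 active = B-score of the integrated calcium signal more than 4 SD below the library mean, with starting fluorescence not abnormally high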;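 also: negative B-score means reduced calcium response which marks RGS4 activation or potentiation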
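Test system: HEK293 cells with stable M3R and inducible RGS4; also added: carbachol at ECmax as muscarinic agonist stimulus; schedule: dye loading 30 min 37 °C, buffer rest 30 min RT; technique: kinetic calcium fluorescence imaging with Fluo4-AM dye, 2 µM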
MrgX1 agonist = human MrgX1 receptor agonism, primary screen; Q96LB2; AID 588627; 310,000 tested, 0.44% active; B-score at 10 µM; MrgX1-HEK293 cells, Fluo-4 calcium fluorescence, agonist mode; stronger effect = higher value;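 active = calcium response B-score plate-corrected fluorescence ratio at least 3 library SD, with starting fluorescence B-score inside 5 SD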
Target sequence (Q96LB2 whole entry, looked up): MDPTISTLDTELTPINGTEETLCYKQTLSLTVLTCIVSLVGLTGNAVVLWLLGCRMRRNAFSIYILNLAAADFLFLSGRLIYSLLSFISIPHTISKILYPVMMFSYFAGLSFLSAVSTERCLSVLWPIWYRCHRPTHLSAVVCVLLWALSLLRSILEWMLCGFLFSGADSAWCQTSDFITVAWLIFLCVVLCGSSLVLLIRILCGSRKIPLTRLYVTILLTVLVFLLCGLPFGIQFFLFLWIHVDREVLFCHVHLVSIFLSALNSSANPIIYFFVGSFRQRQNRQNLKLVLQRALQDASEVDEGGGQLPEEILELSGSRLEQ
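times = overnight plating, then 30 min 37 °C plus 30 min room-temperature dye loading | assay system = stable human MrgX1 HEK293 cell line | input = fifteen thousand cells per well | signal = kinetic calcium dye fluorescence, Fluo-4 NW | dosing = compound delivered in addition one of three | read-out = B-scored fluorescence response ratio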
MrgX1 allo act = human MrgX1 positive allosteric modulation, primary screen | Q96LB2 | MrgX1-HEK293, Fluo-4 calcium flux, FDSS; stronger effect = higher value | B-score at 10 µM | 310,000 tested, 0.63% active | AID 588675;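 active = plate-corrected calcium response at least 3 library SD above typical, normal starting fluorescence, not activating the receptor alone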;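 also: compound read alongside a low EC10 to EC30 dose of BAM8-22 agonist; peak minus trough fluorescence over baseline measured at the second addition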
RGS4 block = inhibitors of human RGS4; HEK293 M3R/RGS4 inducible, Fluo-4 calcium flux; stronger effect = higher value; triggered by carbachol at its EC20; P49798; B-score at 10 µM; AID 463165; 310,000 tested, 0.45% active;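 active = B-score, a plate-corrected calcium signal, over three deviations above library mean, with baseline fluorescence within five deviations of library mean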;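 also: RGS4 expression induced by doxycycline in cells with stable M3 receptor; B-score is computed from the integrated fluorescence ratio over baseline after carbachol; higher B-score means a larger calcium signal and so more RGS4 inhibition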
Target sequence (P49798 whole entry, looked up): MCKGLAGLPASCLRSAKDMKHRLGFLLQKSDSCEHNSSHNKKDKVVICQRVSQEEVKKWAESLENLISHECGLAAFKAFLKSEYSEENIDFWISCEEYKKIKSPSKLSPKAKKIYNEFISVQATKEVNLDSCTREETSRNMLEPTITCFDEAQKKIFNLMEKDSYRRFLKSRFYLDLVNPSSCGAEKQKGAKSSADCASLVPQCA
MrgX1 antagonist = antagonists of human MrgX1 receptor; MRGX1-HEK293 calcium flux, Fluo-4, BAM8-22 antagonism; stronger effect = lower value; 310,000 tested, 1.3% active; Q96LB2; B-score at 10 µM;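 active = calcium-response B-score plate-corrected more than 3 library SD below zero, starting fluorescence within 5 deviations, no agonist response on first addition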;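 also: peak minus trough fluorescence over baseline after final BAM8-22 challenge near maximal dose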
PHOSPHO1 inh = blocks human PHOSPHO1 phosphatase activity | inhibition, % at 13.3 µM | Q8TCT1 | recombinant PHOSPHO1, absorbance phosphatase assay | 290,000 tested, 1.1% active; in the data active = inhibition above about 60%
Large screens that a line does not name were inactive.

O=C(NCc1ccc(Cl)cc1)C1CCN(S(=O)(=O)c2ccc(F)cc2)CC1	none
O=C(NCc1cccnc1)c1ccc(-c2ccccc2[N+](=O)[O-])o1	MrgX1 antagonist -5.9
Cc1ccnc(N/C=C(\C#N)c2nc(-c3cccc(Br)c3)cs2)c1	MrgX1 agonist 36
O=C(NCCCl)Nc1cccnc1Cl	none
CC(C)C[C@H]1CN=C(Nc2ccccc2)N1CC1CCC(C(C)(C)C)CC1 (stereo partly drawn)	MrgX1 allo act 6.91 (no result: RGS4 pot, RGS4 block, PHOSPHO1 inh)
CCOc1cccc(-c2nnc3sc(-c4ccco4)nn23)c1	PHOSPHO1 inh 64
COc1ccc(N=Cc2[nH]c3ccccc3c2O)cc1	none
CCN1CCN(CCNC(=O)c2ccc(/C=C3/Sc4ccccc4N(Cc4cccc(Cl)c4)C3=O)cc2)CC1	RGS4 pot -9.9
COC(C[C@H]1O[C@H]1[C@H](O)[C@H](C)OCc1ccccc1)OC	none (no result: MrgX1 agonist, MrgX1 allo act, MrgX1 antagonist)
O=C(Oc1ccc(Cl)c2cccnc12)N1CCOCC1	none
Cc1ccccc1CNC(=O)C(=O)NCC1OCCCN1S(=O)(=O)c1cccs1 (stereo not drawn)	none
O=S(=O)(c1ccc(Cl)c(Cl)c1)c1snnc1-c1ccccc1	RGS4 pot -7.3 (no result: MrgX1 agonist, MrgX1 allo act, MrgX1 antagonist)
CC1CCCN(C(=O)c2ccc3c(c2NCCO)C(=O)c2ccccc2C3=O)C1 (stereo not drawn)	MrgX1 allo act 8
COC(=O)c1ccccc1NC(=O)CSc1nc2ncccc2[nH]1	PHOSPHO1 inh 64
CCOC(=O)c1c(NC(=O)CSc2nnc(-c3ccccc3)n2CC)sc(C(C)=O)c1C	none
O=C(OCCN1C(=O)c2cccc3c(N4CCOCC4)ccc(c23)C1=O)c1ccccc1Cl	RGS4 pot -8.2
CCC(=O)Nc1cc(C(=O)NCC2CCCN2CC)c(OC)cc1N(C)C (stereo not drawn)	none
S=C(NCCc1ccccc1)N/N=C/C1CCCCC1	MrgX1 allo act 9.07
O=C(Nc1ccc(O)cc1)c1ccc2c(c1)C(=O)N(N1C(=O)c3ccccc3C1=O)C2=O	MrgX1 antagonist -5.8
O=C1C(Cl)=C(N2CCCCCC2)C(=O)N1c1ccccc1	RGS4 pot -7.41
O=C(O)c1ccc(Cl)c(S(=O)(=O)Nc2ccccc2C(=O)Nc2ccc(Cl)cc2)c1	none
CCOC(=O)C1CSc2[nH]c(=O)sc2C1c1ccccc1 (stereo not drawn)	PHOSPHO1 inh 92.8
CC(=O)Nc1ccc(NC(=O)C(C)OC(=O)C2CCN(S(=O)(=O)c3cccs3)CC2)cc1 (stereo not drawn)	none
CN1C(=O)C2(c3ccccc31)c1c(oc3ccccc3c1=O)C(=O)N2CCO (stereo not drawn)	none
CCOC(=O)C1CCCN(C(=O)CS(=O)(=O)Cc2ccccc2)C1 (stereo not drawn)	none
CN(C)C(=S)SCC(=O)NC(=O)NC(C)(C)C	none
COc1ccc(S(N)(=O)=O)cc1C(=O)NCCCN1CCN(c2ccc(C)cc2)CC1	none
Cc1ccc[n+](/C(C(=S)NCc2ccco2)=C(/[O-])c2ccccc2Cl)c1	PHOSPHO1 inh 97
CN=C(Nc1cc(C)nn1CCC#N)c1ccccc1	none
COc1cc(-c2nnc(-c3cc(OC)c(OC)c(OC)c3)o2)cc(OC)c1OC	none
CC(=O)c1sc(NC(=O)C2COc3ccccc3O2)nc1C (stereo not drawn)	none
COCCCNC(=O)c1ccc2c(c1)nc(C)n2-c1cccc(C)c1	none
CCN(CC)c1ccc(NC(=O)c2ccccc2OCC(=O)OC)cc1	none
COc1ccc(C2(C)NC(=O)N(CC(=O)Nc3cccnc3Cl)C2=O)cc1 (stereo not drawn)	none
CN(C(=O)COC(=O)CCc1c[nH]c2ccccc12)c1ccccc1	none (no result: PHOSPHO1 inh)
N#Cc1ccc(Oc2c(Cl)cncc2Cl)cc1	none
O=[N+]([O-])/C=C/c1c(OCc2ccccc2)ccc2ccccc12	RGS4 block 13.1
CCOc1ccc(-c2nc(=S)[nH][nH]2)cc1	PHOSPHO1 inh 100 (no result: RGS4 pot, RGS4 block)
O=C(Nc1ccccc1)c1ccc[nH]1	none
C/C(=N/O)c1ccc(Oc2cnccn2)cc1	none
CC1CCCCN1C(=O)COC(=O)c1ccc(=O)n(Cc2ccccc2)n1 (stereo not drawn)	none (no result: PHOSPHO1 inh)
Cc1ccoc1C(=O)NCCNc1ccc(Cl)cc1[N+](=O)[O-]	MrgX1 antagonist -5.09
Cc1c(C=O)c2ccccn2c1C(=O)c1ccc(Cl)c([N+](=O)[O-])c1	MrgX1 antagonist -4.6
